The target of series [1] is T1, Nonstructural protein 5A (Hepatitis C virus) (UniProt Q5L478).
T1 sequence (whole entry): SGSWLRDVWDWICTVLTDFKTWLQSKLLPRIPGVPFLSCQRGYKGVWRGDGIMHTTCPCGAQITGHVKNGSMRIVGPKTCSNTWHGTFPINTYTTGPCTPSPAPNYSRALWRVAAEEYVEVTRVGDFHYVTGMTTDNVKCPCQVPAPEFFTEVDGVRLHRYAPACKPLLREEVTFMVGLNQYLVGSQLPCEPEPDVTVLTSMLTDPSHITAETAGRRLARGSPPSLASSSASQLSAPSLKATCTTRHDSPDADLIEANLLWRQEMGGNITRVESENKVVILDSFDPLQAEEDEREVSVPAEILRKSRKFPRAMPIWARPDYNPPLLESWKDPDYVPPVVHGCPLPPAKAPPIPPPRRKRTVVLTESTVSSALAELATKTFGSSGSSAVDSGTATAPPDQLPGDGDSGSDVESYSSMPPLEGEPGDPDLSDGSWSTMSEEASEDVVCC
In words: Potency index, ratio of ombitasvir IC50 to compound IC50 for inhibition of NS5A in HCV genotype 3a infected in human HuH7 replicon cells expressing HCV genotype 1b chimeric replicon. The note with it: Hepatitis C virus subtype 3a. The class given is cell-based. (In general: A replicon is a self-replicating genome or part of one, used to study replication in cells.)

In series [2] the target is T1, Nonstructural protein 5A (Hepatitis C virus). The experiment in a line: Potency index, ratio of ombitasvir IC50 to compound IC50 for inhibition of NS5A in HCV genotype 6a infected in human HuH7 replicon cells expressing HCV genotype 1b chimeric replicon. The series is classed as cell-based. The note with it: Hepatitis C virus subtype 6a.
A short description of series [3]: Metabolic stability in mouse liver microsomes assessed as parent compound remaining at 0.2 uM preincubated for 5 mins followed by NADPH addition measured up to 60 mins by UPLC-MS/MS analysis. The class given is ADME, microsome. The note with it: read-out: Stability. The essentials: (§1)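 Pooled mouse, rat or human liver microsomes 0.2 mg/mL with 1 mM NADPH, 5 mM MgCl2, 100 mM potassium phosphate pH 7.4 and 0.2 µM compound; 5-min preincubation at 37 °C, NADPH start, sampled at 5, 15, 30, 60 min; ice-cold acetonitrile stop; UPLC-MS/MS; percent parent remaining at 60 min.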
On the technique in general: Liver microsomes are a subcellular fraction often used to study metabolism.

Series [4] in a line: Metabolic stability in rat liver microsomes assessed as parent compound remaining at 0.2 uM preincubated for 5 mins followed by NADPH addition measured up to 60 mins by UPLC-MS/MS analysis. The class given is ADME, microsome. The note with it: read-out: Stability. The gist of the method:
as §1

Series [5] in a line: Metabolic stability in human liver microsomes assessed as parent compound remaining at 0.2 uM preincubated for 5 mins followed by NADPH addition measured up to 60 mins by UPLC-MS/MS analysis. The class given is ADME, microsome. As to conditions: read-out: Stability. The essentials:
as §1

Series [6] can be described thus: Tmax in mouse at 10 mg/kg, ig administered as single dose by UPLC-MS/MS analysis. The series is classed as ADME, organism-based. The note with it: in vivo, po. The gist of the method: (§2)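 Adult male mice (12 h light-dark, 22 °C, 55% humidity) fasted 12 h with free water, then given a single 10 mg/kg intragastric dose; plasma concentrations by UPLC-MS/MS; PK parameters calculated by software.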

The nature of series [7]: Cmax in mouse at 10 mg/kg, ig administered as single dose by UPLC-MS/MS analysis. The class given is ADME, organism-based. Set-up: dose 10 mg/kg, route intragastric. As to conditions: in vivo, po. The gist of the method:
as §2

The nature of series [8]: Half life in mouse at 10 mg/kg, ig administered as single dose by UPLC-MS/MS analysis. The class given is ADME, organism-based. The note with it: in vivo, po. The gist of the method:
as §2

Series [9] can be described thus: AUC (0 to t) in mouse at 10 mg/kg, ig administered as single dose by UPLC-MS/MS analysis. The class given is ADME, organism-based. The note with it: in vivo, po. The gist of the method:
as §2

Structures are written as SMILES.

What is called Tmax is the time at which the peak concentration occurs. As usually defined, the Cmax is the peak of the concentration-time curve. What is called half-life is the time in which the quantity being followed falls by half. Lower therefore signals fast loss. As a reminder, the AUC(0-t) is exposure summed from dosing to a finite time, without extrapolation to infinity. Low readings indicate less exposure, high ones more exposure. Take `COC(=O)N[C@H](C(=O)N1CCC[C@H]1C(=O)Nc1ccc([C@@H]2CC[C@@H](c3ccc(NC(=O)[C@@H]4CCCN4C(=O)[C@@H](NC(=O)OC)C(C)C)cc3)N2c2ccc([Si](C)(C)C(C)(C)C)cc2)cc1)C(C)C`: the Ratio IC50 in series [1] was 7.2; in series [2] it was 3.7. In addition, the values for the remaining at 1 h, 0.2 µM in series [3], in series [4] and in series [5] were 92.1%, 87% and 84.3%, respectively. In addition, the Tmax in series [6] stood at 3 h. In addition, the Cmax in [7] is 211 ng/mL. The half-life in [8] is 34.7 h. Also, in [9], the AUC(0-t) amounted to 3520 ng·h/mL.
With `COC(=O)N[C@H](C(=O)N1CCC[C@H]1C(=O)Nc1ccc([C@@H]2CC[C@@H](c3ccc(NC(=O)[C@@H]4CCCN4C(=O)[C@@H](NC(=O)OC)C(C)C)cc3)N2c2ccc([Si](C)(C)C)cc2)cc1)C(C)C`, the Ratio IC50 in series [1] was determined as 2.3; in series [2], 2.4. Also, the remaining at 1 h, 0.2 µM in series [3] amounted to 93.3%; in series [4], 101%; in series [5], 99.2%. Also, the Tmax in [6] stood at 3 h. Moreover, the Cmax in series [7] is 262 ng/mL. For the same compound, the half-life in series [8] was 8.8 h. Further, in series [9], the AUC(0-t) came out at 2910 ng·h/mL.

For the origin of these results see ChEMBL document CHEMBL4196017, “Design, synthesis and identification of silicon-containing HCV NS5A inhibitors with pan-genotype activity” (Eur J Med Chem, 2018).
